One data set deals with Escherichia coli. The experiment in a line: Antibacterial activity against Escherichia coli RFM795 harboring lptD gene mutant after 16 hrs by broth micro dilution method. The class given is functional. As to conditions: RFM795, 16 h. The method in brief: (§1)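 Mueller-Hinton broth microdilution. Bacteria were grown overnight at 37 °C with shaking, diluted 1:100 and grown to mid-exponential phase. About 3 × 10^5 CFU per well went into MH with test compound (0–256 μg/mL) in DMSO vehicle. Plates were incubated at 37 °C for 16 h. MIC was the lowest concentration without growth visible by eye; three independent assays.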

Data set [1] has as its system Staphylococcus aureus. The experiment in a line: Antibacterial activity against Staphylococcus aureus ATCC 25923 after 16 hrs by broth micro dilution method. As to conditions: ATCC 25923, 16 h. The class given is functional. An outline of the steps:
as §1

Data set [2] deals with Staphylococcus aureus. The experiment in a line: Antibacterial activity against vancomycin-resistant Staphylococcus aureus isolate 1 after 16 hrs by broth micro dilution method. In kind it is functional. As to conditions: isolate 1, 16 h. The method in brief: as §1
Data set [3] concerns Staphylococcus aureus. The data set is described as follows: Antibacterial activity against vancomycin-resistant Staphylococcus aureus isolate 10 after 16 hrs by broth micro dilution method. In kind it is functional. As to conditions: isolate 10, 16 h. The method in brief: as §1
For data set [4], the system named is Staphylococcus aureus. The data set is described as follows: Antibacterial activity against vancomycin-intermediate Staphylococcus aureus Mu50 after 16 hrs by broth micro dilution method. In kind it is functional. As to conditions: Mu50, 16 h. The method in brief:
as §1

The target in data set [5] is T1, UDP-N-acetylglucosamine 1-carboxyvinyltransferase 1 (Staphylococcus aureus subsp. aureus N315) (UniProt P84058).
T1 sequence (whole entry): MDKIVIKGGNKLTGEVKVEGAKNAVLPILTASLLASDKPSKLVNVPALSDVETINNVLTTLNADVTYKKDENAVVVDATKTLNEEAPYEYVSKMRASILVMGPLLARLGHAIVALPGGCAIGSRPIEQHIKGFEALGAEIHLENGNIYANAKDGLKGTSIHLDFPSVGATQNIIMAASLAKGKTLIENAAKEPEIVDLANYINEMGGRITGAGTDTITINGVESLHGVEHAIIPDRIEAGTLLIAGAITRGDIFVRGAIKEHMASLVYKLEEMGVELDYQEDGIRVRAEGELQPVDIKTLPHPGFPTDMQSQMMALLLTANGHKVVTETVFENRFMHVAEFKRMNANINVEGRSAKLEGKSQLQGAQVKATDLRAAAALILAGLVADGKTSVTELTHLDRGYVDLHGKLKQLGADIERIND
The data set is described as follows: Inhibition of GST-tagged Staphylococcus aureus MurA expressed in Escherichia coli BL21(DE3) cells assessed as reduction in EP-UDP-GlcNAc production at 650 uM preincubated with PEP and enzyme for 10 mins followed by UDP-GlcNAc addition measured after 3 hrs by HPLC analysis. The method in brief:
(§2)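 Tag-cleaved S. aureus MurA, 1.0 μg. Preincubated 10 min on ice with 650 μM compound plus 400 μM PEP or 400 μM UDP-GlcNAc. Reaction started with 600 μM of the other substrate, then run 3 h at room temperature in triple replicates. UDP-GlcNAc and EP-UDP-GlcNAc separated by anion-exchange HPLC.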

The target of data set [6] is T2, UDP-N-acetylglucosamine 1-carboxyvinyltransferase 1 (Staphylococcus aureus subsp. aureus N315, UniProt P84058).
T2 sequence (P84058 whole entry): T1 sequence (whole entry)
The data set is described as follows: Inhibition of GST-tagged Staphylococcus aureus MurA expressed in Escherichia coli BL21(DE3) cells preincubated with PEP and enzyme for 10 mins followed by UDP-GlcNAc addition measured after 3 hrs by HPLC analysis. An outline of the steps:
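Purified S. aureus MurA (GST tag cleaved off by PreScission protease, 350 nM) was preincubated 10 min with 300 μM PEP and albocycline (0–5000 μM) in 50 mM Tris, 2 mM KCl at 25 °C, in triplicate. UDP-GlcNAc was then added and the reaction run 3 h at room temperature. UDP-GlcNAc and EP-UDP-GlcNAc were separated by MonoQ anion-exchange HPLC with an ammonium bicarbonate gradient. Percent inhibition came from relative peak areas, and IC50 from a nonlinear dose-response fit.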

Data set [7] addresses UDP-N-acetylglucosamine 1-carboxyvinyltransferase (Escherichia coli K-12) (UniProt P0A749). The data set is described as follows: Inhibition of GST-tagged Escherichia coli MurA expressed in Escherichia coli BL21(DE3) cells preincubated with PEP and enzyme for 10 mins followed by UDP-GlcNAc addition measured after 3 hrs by HPLC analysis. The method in brief:
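GST-tagged enzyme, GST removed by PreScission protease after glutathione affinity capture. Conditions: 50 mM Tris, 2 mM KCl, room temperature (25 °C), in triplicate. Enzyme preincubated 10 min with PEP and compound, then UDP-GlcNAc added. Substrate and product separated by MonoQ anion-exchange HPLC with an ammonium bicarbonate gradient. Percent inhibition taken from UDP-GlcNAc/EP-UDP-GlcNAc peak areas.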

The test system of data set [8] is Staphylococcus aureus. The data set is described as follows: Antibacterial activity against methicillin-sensitive Staphylococcus aureus UAMS-1 after 16 hrs by broth micro dilution method. In kind it is functional. Particulars: UAMS-1, 16 h. The method in brief:
as §1

The test system of another data set is HepG2. The data set is described as follows: Cytotoxicity against human HepG2 cells at <= 64 ug/ml by MTT assay. In kind it is cell-based. The method in brief: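 HepG2 human hepatocellular carcinoma cells; colorimetric MTT cell proliferation assay; compound tested at final concentrations up to 64 μg/mL.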
In data set [9] the test system is UDP-N-acetylglucosamine 1-carboxyvinyltransferase 2 (Staphylococcus aureus). The experiment in a line: Inhibition of GST-tagged Staphylococcus aureus MurZ expressed in Escherichia coli BL21(DE3) cells preincubated with PEP and enzyme for 10 mins followed by UDP-GlcNAc addition measured after 3 hrs by HPLC analysis.
The target of data set [10] is T1, UDP-N-acetylglucosamine 1-carboxyvinyltransferase 1 (Staphylococcus aureus subsp. aureus N315). The experiment in a line: Inhibition of GST-tagged Staphylococcus aureus MurA expressed in Escherichia coli BL21(DE3) cells assessed as reduction in EP-UDP-GlcNAc production at 650 uM preincubated with UDP-GlcNAc and enzyme for 10 mins followed by PEP addition measured after 3 hrs by HPLC analysis. An outline of the steps:
as §2

The test system of data set [11] is Staphylococcus aureus. The experiment in a line: Antibacterial activity against methicillin-resistant Staphylococcus aureus. The class given is functional. An outline of the steps:
as §1

The test system of data set [12] is Staphylococcus aureus. The experiment in a line: Antibacterial activity against methicillin-resistant Staphylococcus aureus LAC JE2 after 16 hrs by broth micro dilution method. The class given is functional. As to conditions: LAC JE2, 16 h. The method in brief: as §1
For data set [13], the target named is T2, UDP-N-acetylglucosamine 1-carboxyvinyltransferase 1. The data set is described as follows: Inhibition of Staphylococcus aureus MurA assessed as reduction in [3H]GlcNAc uptake.

≈ marks a conversion by molar mass, not a printed value. Calls of active or inactive are those of the source. The rule behind the calls is not given here.

Chain of UDP-N-acetylglucosamine 1-carboxyvinyltransferase (Escherichia coli K-12) (P0A749 whole entry): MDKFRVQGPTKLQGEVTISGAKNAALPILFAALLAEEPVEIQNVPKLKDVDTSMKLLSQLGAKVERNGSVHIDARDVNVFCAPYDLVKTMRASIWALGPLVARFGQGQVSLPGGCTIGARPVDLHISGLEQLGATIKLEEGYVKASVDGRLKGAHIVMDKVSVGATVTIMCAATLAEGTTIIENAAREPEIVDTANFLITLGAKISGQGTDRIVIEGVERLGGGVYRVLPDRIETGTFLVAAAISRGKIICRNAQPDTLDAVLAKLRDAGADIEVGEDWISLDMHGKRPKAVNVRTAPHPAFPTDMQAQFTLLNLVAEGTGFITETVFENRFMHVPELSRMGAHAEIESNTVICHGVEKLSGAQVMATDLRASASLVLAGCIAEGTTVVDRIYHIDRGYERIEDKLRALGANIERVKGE

One may read the MIC as the least concentration at which growth counts as inhibited. High values mean weaker potency, low ones greater potency. As for `C[C@@H]1O[C@@H]1P(=O)(O)O` [FOSFOMYCIN], the values for the MIC in the data set with Escherichia coli and in the data set with Staphylococcus aureus [1] were 1 µg/mL (≈ 7.24 µM) and 32 µg/mL (≈ 232 µM), respectively.

For the compound `CN[C@H](CC(C)C)C(=O)N[C@H]1C(=O)N[C@@H](CC(N)=O)C(=O)N[C@H]2C(=O)N[C@H]3C(=O)N[C@H](C(=O)N[C@H](C(=O)O)c4cc(O)cc(O)c4-c4cc3ccc4O)[C@H](O)c3ccc(c(Cl)c3)Oc3cc2cc(c3O[C@@H]2O[C@H](CO)[C@@H](O)[C@H](O)[C@H]2O[C@H]2C[C@](C)(N)[C@H](O)[C@H](C)O2)Oc2ccc(cc2Cl)[C@H]1O` [VANCOMYCIN], the MIC with Staphylococcus aureus [2] and with Staphylococcus aureus [3] was more than 64 µg/mL each time.

In general, IC50 refers to the point on the concentration scale where inhibition reaches its midpoint. `CO[C@H]1/C=C/[C@@](C)(O)/C=C/C(=O)O[C@H](C)[C@@H](C)CC/C=C/1C`: the MIC is 2 µg/mL (≈ 6.48 µM) against Staphylococcus aureus [4]; 4 µg/mL (≈ 13 µM) against Staphylococcus aureus [2]; more than 256 µg/mL in the data set with Escherichia coli; 1 µg/mL (≈ 3.24 µM) with Staphylococcus aureus [1]; 0.5 µg/mL (≈ 1.62 µM) against Staphylococcus aureus [8]; 0.5 to 1 µg/mL (≈ 1.62 to 3.24 µM) against Staphylococcus aureus [11]. In addition, the MIC with Staphylococcus aureus [12] amounted to 2 µg/mL (≈ 6.48 µM); in the data set on Staphylococcus aureus [3], 1 µg/mL (≈ 3.24 µM). In data set [5], the inhibition entry was “Active”. For the same compound, the IC50 in data set [6] came out at 480 µM; in data set [13], 112 µM. Besides, the inhibition result in data set [7], in [9] and in data set [10] was “inactive” each time. For the same compound, the Activity result in the data set with HepG2 is “Non-Toxic”.

The values above are taken from ChEMBL document CHEMBL4118218, “Elucidating the inhibition of peptidoglycan biosynthesis in Staphylococcus aureus by albocycline, a macrolactone isolated from Streptomyces maizeus” (Bioorg Med Chem, 2018).
